Assay results taken from ChEMBL document CHEMBL1144562, “Synthesis of a new class of 2-anilino substituted nicotinyl arylsulfonylhydrazides as potential anticancer and antibacterial agents” (2007).
Values after ≈ are worked out from the molar mass of the structure shown.

Assays:
Assay type in all cases: functional
Bacillus subtilis = test: Antibacterial activity against Bacillus subtilis MTCC 441 after 18 hrs; settings: MTCC 441, 18 h
How it was run: (§1)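 Disc diffusion (Kirby–Bauer) on Mueller-Hinton agar inoculated with fresh bacteria at 1-5 × 10^4 cfu mL-1. Compounds were dissolved in DMF at a range of concentrations, and discs were placed in triplicate. Plates were incubated at 30 °C for 18 h. MIC was taken as the lowest concentration giving no visible bacterial growth on the plate.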

Vibrio = test: Antibacterial activity against Vibrio species after 18 hrs; how it was run: as §1
Escherichia coli = test: Antibacterial activity against Escherichia coli MTCC 448 after 18 hrs; settings: MTCC 448, 18 h; how it was run: as §1
[1] = test system: Staphylococcus epidermidis; test: Antibacterial activity against Staphylococcus epidermidis MTCC 435 after 18 hrs; settings: MTCC 435, 18 h; how it was run: as §1
Pseudomonas aeruginosa = test: Antibacterial activity against Pseudomonas aeruginosa MTCC 424 after 18 hrs; settings: MTCC 424, 18 h; how it was run: as §1

SMILES	MIC (Bacillus subtilis) [µg/mL]	MIC (Vibrio) [µg/mL]	MIC (Escherichia coli) [µg/mL]	MIC [1] [µg/mL]	MIC (Pseudomonas aeruginosa) [µg/mL]
O=C(NNS(=O)(=O)c1ccc(Cl)cc1)c1cccnc1Nc1ccc(F)cc1	10 (≈ 23.8 µM)	21 (≈ 49.9 µM)	18 (≈ 42.8 µM)	16 (≈ 38 µM)	> 25
COc1ccc(Nc2ncccc2C(=O)NNS(=O)(=O)c2ccc(C)cc2)cc1	8 (≈ 19.4 µM)	19 (≈ 46.1 µM)	15 (≈ 36.4 µM)	17 (≈ 41.2 µM)	> 25
Nc1ccc(S(=O)(=O)Nc2ncccn2)cc1 [SULFADIAZINE]	18 (≈ 71.9 µM)	13 (≈ 51.9 µM)	15 (≈ 59.9 µM)	20 (≈ 79.9 µM)	22 (≈ 87.9 µM)
Nc1ccc(S(N)(=O)=O)cc1 [SULFANILAMIDE]	> 128	> 512	> 128	> 512	> 512
CC(=O)Nc1ccc(S(=O)(=O)NNC(=O)c2cccnc2Nc2ccc(F)cc2)cc1	16 (≈ 36.1 µM)	22 (≈ 49.6 µM)	20 (≈ 45.1 µM)	19 (≈ 42.8 µM)	> 25
Cc1ccc(S(=O)(=O)NNC(=O)c2cccnc2Nc2ccc(Cl)cc2)cc1	9 (≈ 21.6 µM)	23 (≈ 55.2 µM)	16 (≈ 38.4 µM)	14 (≈ 33.6 µM)	> 25
O=C(NNS(=O)(=O)c1ccc(F)cc1)c1cccnc1Nc1ccc(F)cc1	10 (≈ 24.7 µM)	22 (≈ 54.4 µM)	13 (≈ 32.1 µM)	20 (≈ 49.5 µM)	> 25
O=C(NNS(=O)(=O)c1ccccc1)c1cccnc1Nc1ccccc1	17 (≈ 46.1 µM)	20 (≈ 54.3 µM)	20 (≈ 54.3 µM)	21 (≈ 57 µM)	> 25
